Key:
[1] = Growth inhibition of human p53 deficient H1299 cells after 7 days by celltiter-glo assay; type: functional; conditions: NCI-H1299, 168 h
Procedure, shortened: (§1)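 Cells seeded at 500 per well in 384-well plates. Compounds came from 30 mM DMSO stocks, serially diluted and tested in quadruplicate. Incubation was 7 d at 37 °C under 5% CO2. Calcein AM (10 μM) and EthD-1 were added, followed by a fluorescence read. CellTiter-Glo lysis was then done for 10 min at room temperature, with a luminescence read. GI50 came from curve fitting.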

SF-268 = test: Growth inhibition of human SF268 cells after 7 days by celltiter-glo assay; type: functional; conditions: SF-268, 168 h
NCI-H460 = test: Growth inhibition of human NCI-H460 cells after 7 days by celltiter-glo assay; type: functional; conditions: NCI-H460, 168 h
HT-29 = test: Growth inhibition of human HT-29 cells after 7 days by celltiter-glo assay; type: functional; conditions: HT-29, 168 h
MCF7 = test: Growth inhibition of human MCF7 cells after 7 days by celltiter-glo assay; type: functional; conditions: MCF7, 168 h
[2] = Growth inhibition of human p53 deficient Hep3B cells after 7 days by celltiter-glo assay; type: functional, Hep 3B2; conditions: 168 h; procedure, shortened: as §1
HCT-15 = test: Growth inhibition of human HCT15 cells after 7 days by celltiter-glo assay; type: functional; conditions: HCT-15, 168 h
SK-OV-3 = test: Growth inhibition of human SKOV3 cells after 7 days by celltiter-glo assay; type: functional; conditions: SK-OV-3, 168 h
A549 = test: Growth inhibition of human A549 cells expressing p53 after 7 days by celltiter-glo assay; type: functional; conditions: A549, 168 h
DU-145 = test: Growth inhibition of human DU145 cells after 7 days by celltiter-glo assay; type: functional; conditions: DU-145, 168 h

SMILES | GI50 [1] [µM] | GI50 (SF-268) [µM] | GI50 (NCI-H460) [µM] | GI50 (HT-29) [µM] | GI50 (MCF7) [µM] | GI50 [2] [µM] | GI50 (HCT-15) [µM] | GI50 (SK-OV-3) [µM] | GI50 (A549) [µM] | GI50 (DU-145) [µM]
CON(CCCc1ccc(N(CCCl)CCCl)cc1)C1O[C@H](CO)[C@@H](O[C@@H]2O[C@H](CO)[C@@H](O)[C@H](O)[C@H]2O)[C@H](O)[C@H]1O (stereo not given in full) | 1.8 | 1.5 | 3.8 | 1.9 | 1.7 | 1.2 | 2.3 | 1.8 | 1.6 | 1.8
CON(CCCc1ccc(N(CCCl)CCCl)cc1)[C@H]1C[C@@H](O)[C@H](O)[C@@H](CO)O1 | 0.58 | 2.5 | 5.4 | 1.2 | 5.4 | 3.7 | 0.7 | 1.12 | 3.1 | 4.3
CON(CCCc1ccc(N(CCCl)CCCl)cc1)[C@@H]1O[C@H](CO)[C@@H](O)[C@H](O)[C@H]1F | 1.2 | 2.2 | 6.4 | 2.4 | 7.3 | 3.2 | 1.08 | 2 | 2.6 | 4.2
CON(CCCc1ccc(N(CCCl)CCCl)cc1)[C@@H]1O[C@H](CO)[C@@H](O)[C@H](F)[C@H]1O | 1.3 | 2.2 | 7.1 | 2.6 | 7 | 3.2 | 1.2 | 2.2 | 3 | 4.1
O[C@@H]1[C@H](O)COC(N(O)CCCc2ccc(N(CCCl)CCCl)cc2)[C@@H]1O (stereo not given in full) | 1.6 | 1.5 | 1.04 | 0.9 | 3.2 | > 5 | 0.87 | 0.89 | 0.84 | > 5
[O-]/[N+](=C\[C@@H](O)[C@H](O)CO)CCCc1ccc(N(CCCl)CCCl)cc1 | 1.07 | 1.2 | 3.8 | 3.2 | 2 | 1.7 | 2.5 | 2.6 | 3 | 3.6
CON(CCCc1ccc(N(CCCl)CCCl)cc1)[C@@H]1O[C@H](CCl)[C@@H](O)[C@H](O)[C@H]1O | 1.3 | 2.1 | 5.8 | 2.1 | 4.9 | 3.2 | 1.2 | 2.1 | 3 | 3.7
CON(CCCc1ccc(N(CCCl)CCCl)cc1)C1OC[C@@H](O)[C@H](O)[C@@H]1O (stereo not given in full) | 0.76 | 1.6 | 5.2 | 2 | 1 | 2.5 | 0.79 | 1.8 | 2.3 | 3.6
CON(CCCc1ccc(N(CCCl)CCCl)cc1)C1OC[C@H](O)[C@@H](O)[C@H]1O (stereo not given in full) | 0.88 | 1.2 | 5.8 | 2.4 | 0.94 | 3 | 0.95 | 1.8 | 2.2 | 3.9
CON(CCCc1ccc(N(CCCl)CCCl)cc1)C1O[C@H](CO)[C@@H](O)[C@@H](O)[C@@H]1O (stereo not given in full) | 0.91 | 1.9 | 6.6 | 1.6 | 6.5 | 1.7 | 1.4 | 1.9 | 2.4 | 4.1
CON(CCCc1ccc(N(CCCl)CCCl)cc1)C1O[C@@H](CO)[C@H](O)[C@H](O)[C@H]1O (stereo not given in full) | 1.3 | 2.3 | 7.9 | 2.1 | 7.9 | 2 | 1.4 | 2.5 | 3.1 | 4.1
CON(CCCc1ccc(N(CCCl)CCCl)cc1)[C@H]1C[C@@H](O)[C@H](O)[C@@H](C)O1 | 4.8 | 2.3 | 5.7 | 3.2 | 3.1 | 3.8 | 2.5 | 3.2 | 3.1 | 5.5
CON(CCCc1ccc(N(CCCl)CCCl)cc1)C1OC[C@@H](O)[C@@H](O)[C@@H]1O (stereo not given in full) | 0.73 | 1.8 | 5 | 1.5 | 4.6 | 1.6 | 0.9 | 2 | 2 | 3.3
CON(CCCc1ccc(N(CCCl)CCCl)cc1)C1OC[C@H](O)[C@H](O)[C@H]1O (stereo not given in full) | 0.84 | 1.9 | 6.1 | 1.9 | 5.4 | 1.9 | 1 | 2.2 | 2.3 | 3.6
CON(CCCc1ccc(N(CCCl)CCCl)cc1)C1O[C@@H](C)[C@H](O)[C@@H](O)[C@H]1O (stereo not given in full) | 3.7 | 1.9 | 5.3 | 2.4 | 2.2 | 2.6 | 2 | 2 | 2.5 | 4.2
CON(CCCc1ccc(N(CCCl)CCCl)cc1)C1C[C@H](O)[C@H](O)[C@@H](C)O1 (stereo not given in full) | 1.1 | 2.8 | 6.5 | 2.1 | 6.3 | 3.2 | 1.3 | 3 | 2.7 | 4.3
CON(CCCc1ccc(N(CCCl)CCCl)cc1)[C@@H]1OC[C@@H](O)[C@H]1O | 1.1 | 2.4 | 7.8 | 1.6 | 8 | 4.1 | 0.77 | 2.6 | 3.1 | 5
CON(CCCc1ccc(N(CCCl)CCCl)cc1)C1OC[C@@H](O)[C@@H](O)[C@H]1O (stereo not given in full) | 3.6 | 1.9 | 5.9 | 2.3 | 1.1 | 2.4 | 1.8 | 2 | 2.8 | 3.8
CON(CCCc1ccc(N(CCCl)CCCl)cc1)C1OC[C@H](O)[C@H](O)[C@@H]1O (stereo not given in full) | 3.3 | 2.1 | 5.7 | 2.2 | 0.97 | 2.4 | 2.1 | 2 | 2.4 | 3.7
CON(CCCc1ccc(N(CCCl)CCCl)cc1)C1O[C@@H](C)[C@@H](O)[C@@H](O)[C@@H]1O (stereo not given in full) | 1.2 | 2 | 5.4 | 2.3 | 0.78 | 3 | 1.4 | 1.8 | 2.2 | 3.8
CON(CCCc1ccc(N(CCCl)CCCl)cc1)C1C[C@H](O)[C@H](O)CO1 (stereo not given in full) | 3.7 | 2.1 | 5.8 | 2.6 | 0.96 | 2.6 | 2.3 | 2 | 2.6 | 4
CON(CCCc1ccc(N(CCCl)CCCl)cc1)C1C[C@@H](O)[C@@H](O)CO1 (stereo not given in full) | 3.9 | 2 | 5.2 | 2.3 | 1.3 | 2.5 | 2.2 | 2.2 | 2.5 | 3.3
CON(CCCc1ccc(N(CCCl)CCCl)cc1)[C@H]1O[C@H](CO)[C@H](O)[C@H](O)[C@@H]1O | 3 | 1.7 | 5 | 1.8 | 1.5 | 2.4 | 2.2 | 2 | 2.6 | 3.3
CON(CCCc1ccc(N(CCCl)CCCl)cc1)[C@@H]1O[C@H](CO)[C@H](O)[C@H](O)[C@@H]1O | 2.4 | 1.7 | 4.3 | 1.9 | 1.8 | 2.6 | 2 | 2 | 2.7 | 3.4
CON(CCCc1ccc(N(CCCl)CCCl)cc1)C1OC[C@H](O)[C@H]1O (stereo not given in full) | 0.72 | 1.3 | 1.9 | 1.2 | 0.87 | 1.4 | 0.82 | 2.1 | 2 | 2.1
CON(CCCc1ccc(N(CCCl)CCCl)cc1)[C@@H]1OC[C@@H](O)[C@H](O)[C@H]1O | 0.83 | 1.4 | 4.5 | 1.6 | 0.91 | 1.5 | 0.9 | 2.2 | 2.3 | 2.3
CON(CCCc1ccc(N(CCCl)CCCl)cc1)[C@H]1OC[C@H](O)[C@@H](O)[C@@H]1O | 0.93 | 1.5 | 2.9 | 1.5 | 1.2 | 1.6 | 0.83 | 2.4 | 2.2 | 2.2

— ChEMBL document CHEMBL1275392, “Assessment of chemoselective neoglycosylation methods using chlorambucil as a model” (2010)
